Reference: ChEMBL document CHEMBL4364240, “Tetracyclines as Inhibitors of Pre-microRNA Maturation: A Disconnection between RNA Binding and Inhibition” (ACS Med Chem Lett, 2019)
Activity calls are given as the source filed them. The rule behind the calls is not given here.

Key:
microRNA 21 [1] = experiment: Inhibition of Dicer mediated biotinylated pre-miRNA-21 (unknown origin) maturation preincubated for 15 mins followed by pre-miRNA-21 addition and measured after 5 hrs by cat-ELCCA; format: nucleic-acid assay
In short: (§1)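 Dose-response cat-ELCCA in which Dicer is in excess over the biotinylated pre-miRNA substrate to ensure adequate signal-to-background. IC50 values are derived from the inhibition curves and reported as 95% confidence intervals.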

[2] = Inhibition of biotinylated pre-let-7d microRNA (unknown origin) maturation preincubated for 15 mins followed by Pre-let-7d addition and measured after 5 hrs by cat-ELCCA; in short: as §1
microRNA 21 [3] = experiment: Binding affinity to biotinylated pre-miRNA-21 (unknown origin) by SPR analysis; format: nucleic-acid assay
microRNA 21 [4] = experiment: Inhibition of Dicer mediated 5'-biotinylated PEG linked pre-miRNA-21 (unknown origin) maturation; format: nucleic-acid assay
microRNA 21 [5] = experiment: Inhibition of Dicer mediated biotinylated pre-miRNA-21 (unknown origin) maturation at 1 mM measured after 15 mins by cat-ELCCA relative to control; format: nucleic-acid assay
In short: (§2)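 Single-point cat-ELCCA screen at 1.0 mM compound. Recombinant Dicer is used in excess over the pre-miRNA substrate to give enough signal-to-background. The read-out is percent inhibition of processing.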

[6] = Inhibition of biotinylated pre-let-7d (unknown origin) maturation at 1 mM preincubated for 15 mins followed by Pre-let-7d addition and measured after 5 hrs by cat-ELCCA; in short: as §2
[7] = Binding affinity to biotinylated pre-let-7d microRNA (unknown origin) by SPR analysis
microRNA 21 [8] = experiment: […] miR-21 RNA in human HeLA cells transfected with pmirGLO empty vector incubated for 48 hrs by Dual-Glo luciferase assay; format: cell-based
microRNA 21 [9] = experiment: […] miR-21 RNA in human HeLA cells transfected with pmir21 vector incubated for 48 hrs by Dual-Glo luciferase assay; format: cell-based
microRNA 21 [10] = experiment: Inhibition of Dicer mediated biotinylated pre-miRNA-21 (unknown origin) maturation in presence of 1 to 3 mM MgCl2 preincubated for 15 mins followed by pre-miRNA-21 addition and measured after 5 hrs by cat-ELCCA; format: nucleic-acid assay
microRNA 21 [11] = experiment: Inhibition of Dicer mediated biotinylated pre-miRNA-21 (unknown origin) maturation in presence of 1;1 ratio of CaCl2 and MgCl2 preincubated for 15 mins followed by pre-miRNA-21 addition and measured after 5 hrs by cat-ELCCA; format: nucleic-acid assay
Escherichia coli = experiment: Inhibition of Escherichia coli RNase 3 dsRBD assessed as inhibition of pre-miRNA-21 maturation incubated for 0.5 to 1 hr

With O=c1nc(/C=C/c2ccc(O)c(O)c2)oc2ccccc12 as the compound, how does the IC50 (microRNA 21 [1]) read?
Its IC50 is 692 µM.

What about the IC50 [2] of the same compound?
Its IC50 is “Not Active”.

Which results are given for COc1ccc(-c2cc(-c3cc(OC)ccc3O)[nH]n2)cc1?
IC50 (microRNA 21 [1]): 148 µM; IC50 [2]: Not Active

For Nc1ccc(-c2nc3cc(-c4nc5ccccc5o4)ccc3[nH]2)cc1, which IC50 (microRNA 21 [1]) is on record?
The IC50 was 229 µM.

And the IC50 [2]?
The IC50 was “Not Active”.

Which IC50 (microRNA 21 [1]) does the source give for CN1c2ccccc2C(C)(C)C12C=Cc1cc(O)ccc1O2 (centres undefined) here?
The IC50 was 15 µM.

And the IC50 [2]?
Its IC50 is “Not Active”.

Which Kd (microRNA 21 [3]; read-out: Kd) does the source give for CN1CCN(c2ccc3nc(-c4ccc5nc(-c6ccc(O)cc6)[nH]c5c4)[nH]c3c2)CC1 here?
Its Kd is 0.1 to 0.7 µM.

What does the source list for Oc1ccc(-c2csc(Cc3c[nH]c4ccccc34)n2)cc1O?
IC50 (microRNA 21 [1]): 398 µM; IC50 [2]: Not Active

Which IC50 (microRNA 21 [1]) does the source give for O=c1oc2c(-c3cccc(Cl)c3)cc(O)cc2s1 here?
The IC50 was 645 µM.

And the IC50 [2]?
Its IC50 is “Not Active”.

Which inhibition (microRNA 21 [4]) does the source give for CC(=O)Oc1cccc2c1C(=O)C1=C(O)[C@]3(OC(C)=O)C(=O)C(C(N)=O)=C(O)[C@@H](N(C)C)[C@@H]3[C@@H](OC(C)=O)[C@@H]1[C@]2(C)OC(C)=O here?
The inhibition was “Active”.

With CN(C)[C@@H]1C(O)=C(C(N)=O)C(=O)[C@@]2(O)C(O)=C3C(=O)c4c(O)ccc(Cl)c4[C@@H](O)[C@H]3C[C@@H]12 as the compound, how does the inhibition (microRNA 21 [5]) read?
The inhibition was 40 to 100%.

Which inhibition (microRNA 21 [5]) does the source give for CN(C)[C@H]1C(O)=C(C(N)=O)C(=O)[C@@]2(O)C(O)=C3C(=O)c4c(O)cccc4[C@@](C)(O)[C@H]3C[C@@H]12 here?
Its inhibition is 40 to 100%.

With CN(C)c1cc(NC(=O)CNC(C)(C)C)c(O)c2c1C[C@H]1C[C@H]3[C@H](N(C)C)C(O)=C(C(N)=O)C(=O)[C@@]3(O)C(O)=C1C2=O as the compound, how does the inhibition (microRNA 21 [5]) read?
Its inhibition is 40 to 100%.

With CN1CCN(c2ccc3[nH]c(-c4ccc5[nH]c(-c6ccc(O)cc6)nc5c4)nc3c2)CC1 as the compound, how does the inhibition (microRNA 21 [5]) read?
Its inhibition is “inactive”.

And the inhibition [6]?
The inhibition was “inactive”.

Which inhibition (microRNA 21 [5]) does the source give for Cc1c2c(c(O)c3c(O)cccc13)C(=O)[C@]1(O)C(=O)C(C(N)=O)=C(O)[C@@H](N(C)C)[C@@H]1C2 here?
The inhibition was 40 to 100%.

With CN(C)[C@@H]1C(O)=C(C(N)=O)C(=O)[C@@]2(O)C(O)=C3C(=O)c4c(O)ccc(Cl)c4[C@@](C)(O)[C@H]3C[C@@H]12 [CHLORTETRACYCLINE] as the compound, how does the IC50 (microRNA 21 [1]) read?
Its IC50 is 155 to 274 µM.

What about the IC50 ([2]; read-out: IC50) of the same compound?
The IC50 was 237 to 307 µM.

What about the inhibition (microRNA 21 [5]) of the same compound?
The inhibition was 40 to 100%.

Which IC50 (microRNA 21 [1]) does the source give for C[C@H]1c2cccc(O)c2C(=O)C2=C(O)[C@]3(O)C(=O)C(C(N)=O)=C(O)[C@@H](N(C)C)[C@@H]3[C@@H](O)[C@@H]21 [DOXYCYCLINE] here?
The IC50 was 433 to 1410 µM.

What about the IC50 ([2]; read-out: IC50) of the same compound?
The IC50 was 433 to 1300 µM.

And the inhibition (microRNA 21 [5])?
The inhibition was 40 to 100%.

With NC[C@@H]1O[C@H](O[C@H]2[C@@H](O)[C@H](O[C@@H]3[C@@H](O)[C@H](N)C[C@H](N)[C@H]3O[C@H]3O[C@H](CN)[C@@H](O)[C@H](O)[C@H]3N)O[C@@H]2CO)[C@H](N)[C@@H](O)[C@@H]1O [FRAMYCETIN] as the compound, how does the Kd (microRNA 21 [3]; read-out: Kd) read?
Its Kd is 0.1 to 0.7 µM.

What about the inhibition (microRNA 21 [5]) of the same compound?
The inhibition was “inactive”.

What about the inhibition [6] of the same compound?
Its inhibition is “inactive”.

What does the source list for NC(=O)C1=C(O)C[C@@H]2C[C@@H]3Cc4cccc(O)c4C(=O)C3=C(O)[C@]2(O)C1=O [INCYCLINIDE]?
Kd (microRNA 21 [3]): Not Active; Kd [7]: Not Active; IC50 (microRNA 21 [1]): 358 to 469 µM; inhibition (microRNA 21 [1]): Dose-dependent effect; inhibition [2]: Dose-dependent effect; IC50 ([2]; read-out: IC50): 383 to 775 µM

With NC[C@H]1O[C@H](O[C@H]2[C@H](O)[C@@H](O[C@H]3O[C@H](CO)[C@@H](O)[C@H](N)[C@H]3O)[C@H](N)C[C@@H]2N)[C@H](O)[C@@H](O)[C@@H]1O [KANAMYCIN] as the compound, how does the Kd (microRNA 21 [3]; read-out: Kd) read?
Its Kd is 0.1 to 0.7 µM.

What about the inhibition (microRNA 21 [5]) of the same compound?
The inhibition was “inactive”.

What about the inhibition [6] of the same compound?
Its inhibition is “inactive”.

With C=C1c2c(Cl)ccc(O)c2C(=O)C2=C(O)[C@]3(O)C(=O)C(C(N)=O)=C(O)[C@@H](N(C)C)[C@@H]3[C@@H](O)[C@H]12 [MECLOCYCLINE] as the compound, how does the Kd (microRNA 21 [3]; read-out: Kd) read?
The Kd was 2.1 µM.

And the Kd ([7]; read-out: Kd)?
Its Kd is 5.8 µM.

And the IC50 (microRNA 21 [1])?
Its IC50 is 62 to 196 µM.

What about the IC50 ([2]; read-out: IC50) of the same compound?
The IC50 was 80 to 240 µM.

What about the inhibition (microRNA 21 [5]) of the same compound?
Its inhibition is 40 to 100%.

What about the Activity (microRNA 21 [8]) of the same compound?
Its Activity is “inactive”.

What about the Activity (microRNA 21 [9]) of the same compound?
The Activity was “inactive”.

Which Kd (microRNA 21 [3]; read-out: Kd) does the source give for C=C1c2cccc(O)c2C(=O)C2=C(O)[C@]3(O)C(=O)C(C(N)=O)=C(O)[C@@H](N(C)C)[C@@H]3[C@@H](O)[C@H]12 [METHACYCLINE] here?
The Kd was 9.9 µM.

And the Kd ([7]; read-out: Kd)?
Its Kd is 17 µM.

And the IC50 (microRNA 21 [1])?
The IC50 was 56 to 437 µM.

And the IC50 ([2]; read-out: IC50)?
Its IC50 is 97 to 749 µM.

What about the inhibition (microRNA 21 [5]) of the same compound?
The inhibition was 40 to 100%.

And the inhibition (microRNA 21 [10])?
The inhibition was “Active”.

What about the inhibition (microRNA 21 [11]) of the same compound?
The inhibition was “Active”.

What about the inhibition (Escherichia coli) of the same compound?
The inhibition was “Active”.

What about the Activity (microRNA 21 [8]) of the same compound?
The Activity was “inactive”.

And the Activity (microRNA 21 [9])?
Its Activity is “inactive”.

What does the source list for CN(C)c1ccc(O)c2c1C[C@H]1C[C@H]3[C@H](N(C)C)C(O)=C(C(N)=O)C(=O)[C@@]3(O)C(O)=C1C2=O [MINOCYCLINE]?
IC50 (microRNA 21 [1]): 305 to 539 µM; IC50 ([2]; read-out: IC50): 437 to 744 µM; inhibition (microRNA 21 [5]): 40 to 100%

Which IC50 (microRNA 21 [1]) does the source give for CN(C)[C@@H]1C(O)=C(C(N)=O)C(=O)[C@@]2(O)C(O)=C3C(=O)c4c(O)cccc4[C@@](C)(O)[C@H]3[C@H](O)[C@@H]12 [OXYTETRACYCLINE] here?
The IC50 was 200 to 918 µM.

What about the IC50 ([2]; read-out: IC50) of the same compound?
The IC50 was 431 to 1020 µM.

And the inhibition (microRNA 21 [5])?
Its inhibition is 40 to 100%.

For CN[C@@H]1[C@H](O[C@H]2[C@H](O[C@H]3[C@H](O)[C@@H](O)[C@H](N=C(N)N)[C@@H](O)[C@@H]3N=C(N)N)O[C@@H](C)[C@]2(O)C=O)O[C@@H](CO)[C@H](O)[C@H]1O [STREPTOMYCIN], which Kd (microRNA 21 [3]; read-out: Kd) is on record?
Its Kd is 0.1 to 0.7 µM.

What about the inhibition (microRNA 21 [5]) of the same compound?
Its inhibition is “inactive”.

And the inhibition [6]?
Its inhibition is “inactive”.

For CN(C)[C@@H]1C(O)=C(C(N)=O)C(=O)[C@@]2(O)C(O)=C3C(=O)c4c(O)cccc4[C@@](C)(O)[C@H]3C[C@@H]12 [TETRACYCLINE], which IC50 (microRNA 21 [1]) is on record?
Its IC50 is 434 to 1000 µM.

What about the IC50 ([2]; read-out: IC50) of the same compound?
Its IC50 is 421 to 865 µM.

And the inhibition (microRNA 21 [5])?
Its inhibition is 40 to 100%.

What about the Activity (microRNA 21 [8]) of the same compound?
The Activity was “inactive”.

What about the Activity (microRNA 21 [9]) of the same compound?
Its Activity is “inactive”.
